Source: PubChem
SUMO Mot1 rescue – yeast Mot1-301 growth rescue at high temperature, primary screen, SUMOylation pathway inhibitor project, S. cerevisiae, ATP luminescence, 38.5C. S. cerevisiae Mot1-301 growth rescue; percent above DMSO median, 100 means doubled. growth rescue, % at 18.8 µM. 320,000 tested, 1% active. AID 2716, 2010;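 active means every valid replicate shows activation above 250% relative to neutral control wells; inactive means the rest, any valid replicate at or below 250%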;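 further: OY570 slx delta 5 strain wells were the positive control but not used for scaling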
Cneo AK release – Cryptococcus neoformans cell lysis inducers, primary screen, AK release luminescence, single concentration; C. neoformans lysis, adenylate kinase release luminescence, 4 h; normalised: neutral wells 0, clomiphene wells 100; lysis activity, % at 15 µM; 360,000 tested, 0.2% active;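 active means mean lysis activity across replicates of at least 80%, whatever share of replicates individually reach that level; inactive means mean lysis activity below 80%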
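Material: C. neoformans cells | Amount: Yeast cell density of 5 × 10^6 cells/mL | Medium: Fresh YPD growth medium | Dosing: Single dose | Times: Static 4 h at 37 °C with compound, 1 h detection | Detection: AK luminescence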
C2C12 statin – suppressors of statin myotoxicity in C2C12 myotubes, primary screen, cell-based, single point, plate reader | 330,000 tested, 0.78% active | rescue of ATP level, % at 7.49 µM | C2C12 myotubes + simvastatin, ATP luminescence, 48 h; scaled: DMSO 0, geranylgeraniol control 100;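 active means mean ATP rescue above about 67%, or every replicate alone reaching that limit, limit read from the data, passing the limit was not always enough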;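 further: myotubes were challenged with 10 µM simvastatin during compound exposure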
* = called active by the depositor; ! = a repeat was not active. Hits are enriched below; roughly 1.5% of the tested compounds scored in any of these assays.

`CCC(=O)Nc1ccc2c(c1)C(=O)N(C)[C@H]1CC[C@H](CC(=O)O)O[C@@H]1CO2` gave Cneo AK release -1 and C2C12 statin -32.
`C[C@@H]1CN([C@H](C)CO)C(=O)c2cc(C3=CCCCC3)cnc2O[C@@H]1CN(C)C(=O)Cc1cccnc1` gave Cneo AK release -1 and C2C12 statin -14.
Screening COc1ccc(NC(=O)N(C)C[C@@H]2Oc3c(NS(=O)(=O)c4ccc(F)cc4)cccc3C(=O)N([C@@H](C)CO)C[C@@H]2C)cc1 returned Cneo AK release 1 and C2C12 statin 6.
For O=C(C[C@@H]1CC[C@@H]2[C@H](COC[C@H](O)CN2S(=O)(=O)c2ccc(Oc3ccccc3)cc2)O1)NC1CCC1 the results were Cneo AK release 95* and C2C12 statin 8.
C[C@H]1CN([C@@H](C)CO)C(=O)c2cc(-c3cccnc3)cnc2O[C@@H]1CN(C)C(=O)Cc1cccnc1 was read as Cneo AK release 0 and C2C12 statin 1.
`CNC[C@@H]1OCCCC[C@H](C)Oc2ccc(NS(=O)(=O)c3ccc(OC)cc3)cc2C(=O)N([C@H](C)CO)C[C@@H]1C` gave C2C12 statin 50.
Screening CCOC(=O)CN1C(=O)S/C(=C\c2ccc3c(c2)OCO3)C1=O returned SUMO Mot1 rescue -3, Cneo AK release -5 and C2C12 statin 19.
`Nn1c(SCC(=O)N2CCCC2)nnc1C1CCCCC1` gave Cneo AK release 0 and C2C12 statin 1.
Screening Cc1cccc(OCC(=O)Nc2cc(C)ccc2O)c1 returned SUMO Mot1 rescue 15, Cneo AK release 1 and C2C12 statin 113*.
`CCCNC(=O)C[C@@H]1C[C@@H]2c3cc(NC(=O)CC4CC4)ccc3O[C@@H]2[C@@H](CO)O1` gave Cneo AK release 16 and C2C12 statin 4.
`O=S(=O)(c1ccc(F)cc1)N1C[C@@H]2[C@H](c3ccccc31)[C@@H](CO)N2Cc1ccccc1Cl` gave Cneo AK release 92* and C2C12 statin -21.
`C[C@H]1CN([C@@H](C)CO)S(=O)(=O)c2ccc(C#CC3(O)CCCC3)cc2O[C@H]1CN(C)C(=O)Cc1cccnc1` gave Cneo AK release 3 and C2C12 statin -15.
Screening CO[C@@H]1CN(C)C(=O)c2ccc(NC(C)=O)cc2OC[C@@H](C)N(C(=O)c2ccccn2)C[C@H]1C returned Cneo AK release 95* and C2C12 statin -1.
CC(=O)c1c(N2CCCC2)[nH]c(-c2ccccc2)nc1=S was read as SUMO Mot1 rescue 26.
CCc1nn(-c2ccccc2)c(N)c1C#N was read as SUMO Mot1 rescue 290*.
For Cn1cc([N+](=O)[O-])c(C(=O)Nc2ccc(-c3nc4ccccc4o3)cc2)n1 the results were SUMO Mot1 rescue active.
C[C@H]1CN([C@@H](C)CO)C(=O)c2cc(/C=C/c3ccccc3)cnc2O[C@H]1CN(C)S(=O)(=O)c1cn(C)cn1 was read as Cneo AK release -12 and C2C12 statin -2.
COc1ccc(Cc2nc(C(=O)NCc3ccccc3OC)cs2)cc1 was read as SUMO Mot1 rescue -7, Cneo AK release -1 and C2C12 statin -31.
For C[C@H](O)C#Cc1ccc2c(c1)O[C@H](CN(C)CC1CC1)[C@H](C)CN([C@@H](C)CO)S2(=O)=O the results were C2C12 statin 14.
`CC(C)(C)OC(=O)N1Cc2cc3ccccc3nc2C1` gave Cneo AK release -3.
Screening O=C(C[C@@H]1CC[C@H]2[C@@H](COC[C@H](O)CN2Cc2ccccc2F)O1)NC1CCC1 returned Cneo AK release 97* and C2C12 statin 0.
`Cc1c(Cl)cccc1NC(=O)CNC(=O)Cc1n[nH]c(=O)c2ccccc12` gave SUMO Mot1 rescue -27, Cneo AK release -1 and C2C12 statin 110*.
For C[C@@H]1CN([C@@H](C)CO)S(=O)(=O)c2ccc(-c3ccc(F)cc3)cc2O[C@@H]1CN(C)C(=O)c1ccccc1F the results were Cneo AK release 1 and C2C12 statin -3.
`NNC(=O)c1nn(-c2ccc(Cl)cc2)cc1O` gave SUMO Mot1 rescue -24, Cneo AK release 18 and C2C12 statin 113*.
Screening O=C(NC[C@@H]1[C@H](c2ccccc2)[C@@H](CO)N1C(=O)Cc1cccnc1)C1CCC1 returned Cneo AK release 84* and C2C12 statin -5.
For CCC(=O)N(C)C[C@H]1Oc2cc(-c3cncnc3)ccc2S(=O)(=O)N([C@H](C)CO)C[C@@H]1C the results were Cneo AK release 5 and C2C12 statin -6.
`O=C(CCCN1CCC(O)(c2ccc(Cl)cc2)CC1)c1ccc(F)cc1` gave SUMO Mot1 rescue 588*!, Cneo AK release -2 and C2C12 statin 4.
Screening Cc1nn2c3ccccc3n(Cc3ccccc3)c2nc1=O returned SUMO Mot1 rescue -3, Cneo AK release 3 and C2C12 statin 118*.
COCC#Cc1cnc2c(c1)C(=O)N([C@@H](C)CO)C[C@@H](C)[C@@H](CN(C)S(=O)(=O)c1ccccc1)O2 was read as Cneo AK release -1 and C2C12 statin -1.
For CCC(=O)N[C@H]1C=C[C@@H](CC(=O)OC)O[C@@H]1CO the results were Cneo AK release 88* and C2C12 statin -16.
COc1ccc2c(c1)OC[C@H]1[C@H]2N2C(=O)c3ccc(C)cc3NC(=O)[C@@]2(C)[C@H]1c1ccccc1 was read as SUMO Mot1 rescue 356*, Cneo AK release 5 and C2C12 statin 10.
`CCc1c(C)nc(N2CCN(c3ccccc3)CC2)[nH]c1=O` gave SUMO Mot1 rescue 3, Cneo AK release 0 and C2C12 statin 24.
Cn1cnc(S(=O)(=O)N[C@@H]2CC[C@H](CC(=O)Nc3ccc(-c4ccccc4)cc3)O[C@@H]2CO)c1 was read as Cneo AK release -4 and C2C12 statin -3.
Screening COc1cc(OC)c2c(c1O)OC(c1ccccc1)CC2=O (centres undefined) returned SUMO Mot1 rescue 696*, Cneo AK release 0 and C2C12 statin -2.
For Cn1c(/N=C/c2c(O)ccc3ccccc23)nc2ccccc21 the results were SUMO Mot1 rescue -5, Cneo AK release 6 and C2C12 statin 75*.
Screening C=CCn1c(CSc2nc3ccccc3s2)nnc1SCC(=O)NCCN1CCOCC1 returned SUMO Mot1 rescue -2, Cneo AK release 0 and C2C12 statin 5.
`C[C@@H]1CN([C@H](C)CO)C(=O)c2cc(NC(=O)CCN3CCOCC3)ccc2O[C@H]1CN(C)S(C)(=O)=O` gave Cneo AK release 1 and C2C12 statin -1.
Screening C[C@@H]1CN([C@@H](C)CO)C(=O)c2cc(NC(=O)c3ccncc3)ccc2O[C@@H](C)CCCCO[C@H]1CN(C)Cc1ccccc1 returned Cneo AK release 7.
For Cc1cc(O)cc(O)c1C(=O)Cc1cscn1 the results were SUMO Mot1 rescue 353*, Cneo AK release 0 and C2C12 statin -8.
CCCCNS(=O)(=O)c1ccc(OCC(=O)OC)cc1 was read as SUMO Mot1 rescue 4.
For C[C@@H]1CCCCO[C@@H](CN(C)C(=O)Nc2ccccc2)[C@H](C)CN([C@@H](C)CO)C(=O)c2cc(NS(=O)(=O)c3ccc(Cl)cc3)ccc2O1 the results were Cneo AK release 2.
Screening O=C(CSc1nnc2scc(-c3ccccc3)n12)c1ccc2c(c1)OCCO2 returned SUMO Mot1 rescue -1, Cneo AK release -10 and C2C12 statin 5.
